Paper PMC4944838 (Molecular cell, 2013)
Substitutions are numbered along the chain they refer to. Blank lines part the entries; values can stand above or below the molecule they belong to. Where no end group is shown, it is not given here. [ ]: non-standard residue; d: D form. pT = C[C@@H](OP(=O)(O)O)[C@H](N)C(=O)O

Tests used:
Rad4-BRCT1,2 = target: T1, Rad4-BRCT1,2 (Schizosaccharomyces pombe, UniProt P32372); assay: Co-crystallisation with Rad4-BRCT1,2; format: binding, S. pombe; conditions: co-crystal X-ray structure
T1 sequence (P32372 1-186 limits assumed): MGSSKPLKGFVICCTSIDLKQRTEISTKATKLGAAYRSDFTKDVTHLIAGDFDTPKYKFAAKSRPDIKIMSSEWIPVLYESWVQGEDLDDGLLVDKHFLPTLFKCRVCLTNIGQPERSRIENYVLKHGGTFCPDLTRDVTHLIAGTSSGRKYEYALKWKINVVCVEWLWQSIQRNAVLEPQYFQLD
How it was run: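 S. pombe Rad4 BRCT1,2 construct expressed in E. coli and purified by affinity tags and conventional column chromatography. Crystals of protein and complexes grown by hanging-drop vapour diffusion. Diffraction data collected from single crystals on a home source or synchrotron. Structures phased by molecular replacement and refined.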

[1] = target: Rad4-BRCT1,2 (BRCT1,2 segment of S. pombe Rad4^TopBP1) (S. pombe) (UniProt P32372); assay: fluorescence polarisation
[2] = target: Rad4-BRCT1,2 K56E (S. pombe) (UniProt P32372); assay: fluorescence polarisation
[3] = target: Rad4-BRCT1,2 K151E (S. pombe) (UniProt P32372); assay: fluorescence polarisation
[4] = target: Rad4-BRCT3,4 (BRCT3,4 segment of S. pombe Rad4^TopBP1) (S. pombe) (UniProt P32372); assay: fluorescence polarisation
Rad4-BRCT1,2 K56E = target: T2, Rad4-BRCT1,2 K56E (S. pombe, UniProt P32372 1-186, K56E); assay: fluorescence polarisation
T2 sequence: T1 sequence (P32372 1-186 limits assumed) with K56E

Rad4-BRCT1,2 K151E = target: T3, Rad4-BRCT1,2 K151E (S. pombe, UniProt P32372 1-186, K151E); assay: fluorescence polarisation
T3 sequence: T1 sequence (P32372 1-186 limits assumed) with K151E

Chain of Rad4-BRCT3,4 (BRCT3,4 segment of S. pombe Rad4^TopBP1) (S. pombe) (P32372 291-494): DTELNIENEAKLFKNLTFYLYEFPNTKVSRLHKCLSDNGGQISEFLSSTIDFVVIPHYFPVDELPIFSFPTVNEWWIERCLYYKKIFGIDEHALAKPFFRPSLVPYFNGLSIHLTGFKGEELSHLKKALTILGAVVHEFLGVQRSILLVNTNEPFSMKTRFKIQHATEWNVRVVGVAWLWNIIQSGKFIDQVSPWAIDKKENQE

Molecule: 184 – Val Pro Glu pThr Val – 188
- site occupancy in co-crystal structure with Rad4-BRCT1,2 (in words) (Rad4-BRCT1,2): peptide molecules bound to both BRCT domains

Molecule: 232 – Val Glu Ser pThr Pro – 236 [Crb2 phosphopeptide (residues 229-241)]
- site occupancy in co-crystal structure with Rad4-BRCT1,2 (in words) (Rad4-BRCT1,2): only the BRCT2 site was occupied

Molecule: Crb2 peptide phosphorylated on both Thr215 and Thr235 (fluorescence polarisation)
- Kd [1]: 1970 nM

Molecule: Rad9 C-terminal tail peptide phosphorylated on Ser423
- Kd [4]: 8600 nM

Molecule: RVES[pT]PPAFLP (also: fluorescein label, site not given here) [Crb2-pThr235 phosphopeptide, fluorescently labelled]
- Kd (Rad4-BRCT1,2 K56E): 11700 nM
- Kd (Rad4-BRCT1,2 K151E): 59000 nM

Now from value to molecule:

- Kd [2]: 2200 nM
- Kd [1]: 500 nM
- Kd [3]: 400 nM
Molecule: Crb2-pThr187 phosphopeptide, fluorescently labelled

- Kd [4]: 1900 nM
Molecule: Rad9 C-terminal tail peptide phosphorylated on Thr412

- Kd [4]: 6400 nM
Molecule: Rad9 C-terminal tail peptide phosphorylated on Thr412 and Ser423
